MrgX1 antag – human MrgX1 receptor antagonism, primary screen; B-score at 10 µM; 1.3% of 310,000 active; AID 588676; MRGX1-HEK293 calcium flux, Fluo-4, BAM8-22 antagonism; active compounds read low;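 active = calcium-response B-score plate-corrected more than 3 library SD below zero, starting fluorescence within 5 deviations, no agonist response on first addition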;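 note: peak minus trough fluorescence over baseline after final BAM8-22 challenge near maximal dose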
MrgX1 allo act – human MrgX1 positive allosteric modulation, primary screen; Q96LB2; MrgX1-HEK293, Fluo-4 calcium flux, FDSS; active compounds read high; B-score at 10 µM; 0.63% of 310,000 active;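 active = plate-corrected calcium response at least 3 library SD above typical, normal starting fluorescence, not activating the receptor alone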;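 note: compound read alongside a low EC10 to EC30 dose of BAM8-22 agonist; peak minus trough fluorescence over baseline measured at the second addition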
RGS4 pot – RGS4 potentiation or activation. HEK293 M3R/inducible RGS4, carbachol calcium flux Fluo4; active compounds read low. B-score at 10 µM. 0.92% of 310,000 active. AID 463111;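 active = B-score of the integrated calcium signal more than 4 SD below the library mean, with starting fluorescence not abnormally high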;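 note: negative B-score means reduced calcium response which marks RGS4 activation or potentiation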
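Test system: HEK293 cells with stable M3R and inducible RGS4; also added: carbachol at ECmax as muscarinic agonist stimulus; schedule: dye loading 30 min 37 °C, buffer rest 30 min RT; technique: kinetic calcium fluorescence imaging with Fluo4-AM dye, 2 µM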
RGS4 inh – inhibitors of human RGS4; P49798; HEK293 M3R/RGS4 inducible, Fluo-4 calcium flux; active compounds read high; triggered by carbachol at its EC20; B-score at 10 µM; 0.45% of 310,000 active; AID 463165;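 active = B-score, a plate-corrected calcium signal, over three deviations above library mean, with baseline fluorescence within five deviations of library mean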;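 note: RGS4 expression induced by doxycycline in cells with stable M3 receptor; B-score is computed from the integrated fluorescence ratio over baseline after carbachol; higher B-score means a larger calcium signal and so more RGS4 inhibition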
Target sequence (P49798 whole entry, looked up): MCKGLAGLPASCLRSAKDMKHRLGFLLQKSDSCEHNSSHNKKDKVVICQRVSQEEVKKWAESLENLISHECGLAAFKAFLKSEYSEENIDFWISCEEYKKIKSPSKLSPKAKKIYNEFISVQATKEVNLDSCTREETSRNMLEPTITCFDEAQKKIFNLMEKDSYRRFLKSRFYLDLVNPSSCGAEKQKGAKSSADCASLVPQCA
MrgX1 agonist – human MrgX1 receptor agonism, primary screen; Q96LB2; MrgX1-HEK293 cells, Fluo-4 calcium fluorescence, agonist mode; active compounds read high; B-score at 10 µM; 0.44% of 310,000 active; AID 588627;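 active = calcium response B-score plate-corrected fluorescence ratio at least 3 library SD, with starting fluorescence B-score inside 5 SD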
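Test system: HEK293 cells stably expressing human MrgX1 receptor; amount: 15,000 cells per well; doses: compound delivered in addition one of three; times: overnight plating before 1 h dye loading; detection: Fluo-4 NW calcium-flux fluorescence, kinetic read; read-out basis: B-scored fluorescence response ratio; controls: positive and negative controls per plate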
A number is an active result; – = inactive; · = no result shown. Sampled rows, rich in hits. Any-hit rate of the full collection: about 3.5%.

SMILES	MrgX1 antag	MrgX1 allo act	RGS4 pot	RGS4 inh	MrgX1 agonist
O=C(CCCc1ccccc1)NCCS(=O)(=O)N1CCN(c2ccccc2F)CC1	–	–	–	–	–
COC(=O)/C=C1/S/C(=N/NC(=O)c2ccccc2C)NC1=O	-8.23	–	–	–	–
CCC(Oc1ccc2c(=O)c(-c3ccccc3OC)coc2c1)C(=O)OCc1ccccc1 (stereo not given)	–	–	-7.6	–	–
O=C(O)C1CCN(C(=O)CCc2ccccc2)CC1	–	–	–	–	–
C[N+]1(CCOC(=O)C2(c3ccccc3)CCCC2)CCCCC1	–	–	-7.47	–	–
Cc1c(C(=O)N/N=C/c2ccoc2)cccc1[N+](=O)[O-]	–	–	–	–	–
CC(C)n1nc(C(=O)Nc2nc3ccc(S(C)(=O)=O)cc3s2)c2ccccc2c1=O	–	–	–	–	–
CC(=O)OCCNc1cc(SCc2ccco2)c2nonc2c1[N+](=O)[O-]	–	–	–	–	–
COc1ccc(N(CC(=O)NCC(C)C)S(=O)(=O)c2ccccc2)cc1	–	–	–	–	–
CN(C(=O)COC(=O)c1cccc(S(=O)(=O)N2CCOCC2)c1)C1CCS(=O)(=O)C1 (stereo not given)	-5.4	–	–	–	–
C=CCSC1=C(C#N)C2(CCCCC2)C(C#N)C(=O)N1 (stereo not given)	-7.7	–	–	–	–
Cc1cc(NNC(=O)c2cccc(C(F)(F)F)c2)nc2c1c(C)nn2C	–	–	–	–	–
CC1CCN(CCOCCOc2ccc(Br)cc2Cl)CC1	–	–	-7.2	–	–
Cc1ccccc1C(=O)NNC(=O)C1CCN(c2ncccn2)CC1	–	–	–	–	–
CCOc1ccc(N(C)S(=O)(=O)c2cc(-c3cc(C)no3)ccc2C(C)C)cc1	-4.8	–	–	–	–
O=C(N/N=C/c1ccccn1)c1cc(Br)ccc1O	–	–	–	–	27
CCn1c2ccccc2c2cc(NC(=O)c3ccc(Br)o3)ccc21	-7.5	–	–	–	–
COc1cc(CNCCSc2nnnn2C)cc(Br)c1OCc1ccccc1F	–	–	–	–	–
Cc1c(CCC(=O)N2CCC(C(=O)O)CC2)c(=O)oc2cc3oc4c(c3cc12)CCCC4	–	–	–	–	–
Cc1c(CCC(=O)N2CCC(C(=O)O)(c3ccccc3)CC2)c(=O)oc2cc3oc4c(c3cc12)CCCC4	-6.2	–	–	–	–
CCOCCCNc1nc2c(C)cccn2c(=O)c1/C=C1\SC(=S)N(C(C)CC)C1=O (stereo not given)	-15.2	–	–	–	–
CCCCCCOc1ccc(/C(N)=N/O)cc1	–	–	–	–	–
CCCN1C(=O)/C(=C/c2c(NCCCOC(C)C)nc3c(C)cccn3c2=O)SC1=S	-10	–	–	–	–
CCCCOc1ccc(/C=N/NC(=O)c2csc(C)c2C)cc1	–	–	-8.6	–	–
COc1cc2ncc(S(=O)(=O)c3ccccc3)c(N3CCCC(C)C3)c2cc1OC (stereo not given)	–	–	-7.3	–	–
SMILES	MrgX1 antag	MrgX1 allo act	RGS4 pot	RGS4 inh	MrgX1 agonist
COCCN(Cc1ccco1)C(=O)C1CCCN(c2ncnc3c2nc2n3CCCCC2)C1 (stereo not given)	–	–	–	–	–
O=S(=O)(NC(=NCc1ccccc1)c1ccccc1)c1ccc(Br)cc1	–	–	–	–	–
COC(=O)c1ccccc1SC(CC(=O)c1ccccc1)c1ccc(F)cc1 (stereo not given)	–	–	-7.13	–	–
COc1cc(C(=O)NCCOc2cccc(C)c2)c(Br)c(OC)c1OC	–	–	-7.2	–	–
O=C1C2C3c4ccccc4C(c4ccccc43)C2C(=O)N1CN1CCOCC1 (stereo not given)	–	–	–	–	–
O=C(CN1C(=O)NC2(CCCC2)C1=O)Nc1ccc(F)c([N+](=O)[O-])c1	–	–	–	–	–
CN(C)c1nc(/C=C(\C#N)C(N)=O)c(Cl)n1-c1ccc(F)cc1	–	–	–	–	–
CCOc1ccc(NC(=O)c2sccc2-n2cccc2)cc1	–	–	–	–	–
Cc1cc(-n2c(C)c3c(C)nnc(C)c3c2C)ccc1N	–	–	–	–	–
Cc1cccc(C(=O)Oc2ccc(/C=N/O)cc2)c1	–	7.7	–	–	–
O=C1c2cccc3c([N+](=O)[O-])ccc(c23)C(=O)N1c1ccccn1	–	–	-7.78	–	–
O=Nc1c(-c2cccc([N+](=O)[O-])c2)nc2ncccn12	–	–	–	6.2	–
